From ChEMBL document CHEMBL1156781, “The binding of synthetic retinoids to lipocalin beta-lactoglobulins” (J Med Chem, 2010)
pKd: −log10 of the molar value. In brackets after ≈: the same amount, converted by molar mass. Activity calls are given as the source filed them. The rule behind the calls is not given here.

What was measured:
Rangifer tarandus [1] = test: (§1) Binding affinity to reindeer beta-lactoglobulin by fluorescence spectroscopy
[2] = molecular target: T1, Beta-lactoglobulin (Bos taurus) (UniProt P02754); test: (§2) Binding affinity to bovine beta-lactoglobulins by fluorescence spectroscopy
T1 sequence (whole entry): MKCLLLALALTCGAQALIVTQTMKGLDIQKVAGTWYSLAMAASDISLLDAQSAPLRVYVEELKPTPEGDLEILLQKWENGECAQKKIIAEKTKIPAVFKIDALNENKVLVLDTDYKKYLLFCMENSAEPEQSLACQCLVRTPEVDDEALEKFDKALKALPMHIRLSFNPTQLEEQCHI

[3] = Solubility assessed as lowest drug level in which detectable aggregates formed by dynamic light scattering method; type: physicochemical
In short: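 Retinoid dilutions in PBS measured by dynamic light scattering. The critical concentration is the lowest level giving DLS-detectable aggregates. Concentrations ran up to 200 μM.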

[4] = Solubility assessed as aggregate formation at >= pH 5 by dynamic light scattering method; type: physicochemical; settings: buffer
In short: (§3)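 Retinoids diluted in acid buffer spanning pH 2.0 to 7.0 and examined by dynamic light scattering for aggregate signal.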

[5] = molecular target: T1, Beta-lactoglobulin (Bos taurus); test: Binding affinity to bovine beta-lactoglobulins assessed as aggregate diameter size formed at 200 uM by dynamic light scattering method
In short: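 Retinoid at 200 μM diluted in PBS and measured by dynamic light scattering as mean intensity and particle diameter (kCps/nm). Bovine βLG was then added to the cuvette at 50 μM, and a second run followed a 30 min stabilization phase.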

[6] = Solubility in PBS assessed as aggregate diameter size at 200 uM by dynamic light scattering method
[7] = molecular target: T1, Beta-lactoglobulin (Bos taurus); test: Binding affinity to bovine beta-lactoglobulins at 100 uM by ultrafiltration/HPLC method
In short: (§4)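 Ultrafiltration sampling with HPLC analysis. Ligand at 100 μM was allowed to interact with βLG at 50 μM, and the fraction of ligand found in the retentate was quantified as a percentage.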

Rangifer tarandus [8] = test: Binding affinity to reindeer beta-lactoglobulin at 100 uM by ultrafiltration/HPLC method; in short: as §4
[9] = as §1; parameters: species or system Rangifer tarandus
[10] = Solubility assessed as aggregate formation at <= pH 4 by dynamic light scattering method; type: physicochemical; settings: buffer; in short: as §3
Beta-lactoglobulin = molecular target: T2, Beta-lactoglobulin (Bos taurus, UniProt P02754); test: as §2
T2 sequence (P02754 whole entry): T1 sequence (whole entry)

| Compound | Activity (Rangifer tarandus [1]) | Activity [2] | solubility [3] [µM] | solubility [4] | Activity [5] [nm] | Activity [6] [nm] | Activity [7] | Activity (Rangifer tarandus [8]) | pKd [9] | solubility [10] | pKd (Beta-lactoglobulin) |
| --- | --- | --- | --- | --- | --- | --- | --- | --- | --- | --- | --- |
| C/C(=C\c1ccc(C(=O)O)cc1)c1ccc2c(c1)C(C)(C)CCC2(C)C | Active | Active | 50 (≈ 17.4 µg/mL) | Insoluble | 243 | 848.5 | Active | Active | – | – | – |
| CC1=C(/C=C/C(C)=C/C=C/C(C)=C/C(=O)Nc2ccc(O)cc2)C(C)(C)CCC1 [FENRETINIDE] | Active | Active | 100 (≈ 39.2 µg/mL) | Insoluble | 424 | 818.1 | Active | Active | – | – | – |
| CC1=C(/C=C/C(C)=C/C=C/C(C)=C/CO)C(C)(C)CCC1 [RETINOL] | – | – | – | – | 129 | 972.2 | 7.9% | 7.6% | 6.70 | Insoluble | – |
| CC1=C(/C=C/c2ccc(/C=C/C(=O)O)cc2)C(C)(C)CCC1 | – | – | 100 (≈ 29.6 µg/mL) | – | 188 | 668.7 | 29.1% | 18.8% | 6.97 | Insoluble | 6.82 |
| COC(=O)/C=C/c1ccc(/C=C/C2=C(C)CCCC2(C)C)cc1 | – | Active | – | Insoluble | 276 | 791.6 | 7% | 11% | – | – | – |
